For experiment [1], the target named is T1, Glycogen phosphorylase, muscle form (Oryctolagus cuniculus, UniProt P00489).
T1 sequence (P00489 whole entry): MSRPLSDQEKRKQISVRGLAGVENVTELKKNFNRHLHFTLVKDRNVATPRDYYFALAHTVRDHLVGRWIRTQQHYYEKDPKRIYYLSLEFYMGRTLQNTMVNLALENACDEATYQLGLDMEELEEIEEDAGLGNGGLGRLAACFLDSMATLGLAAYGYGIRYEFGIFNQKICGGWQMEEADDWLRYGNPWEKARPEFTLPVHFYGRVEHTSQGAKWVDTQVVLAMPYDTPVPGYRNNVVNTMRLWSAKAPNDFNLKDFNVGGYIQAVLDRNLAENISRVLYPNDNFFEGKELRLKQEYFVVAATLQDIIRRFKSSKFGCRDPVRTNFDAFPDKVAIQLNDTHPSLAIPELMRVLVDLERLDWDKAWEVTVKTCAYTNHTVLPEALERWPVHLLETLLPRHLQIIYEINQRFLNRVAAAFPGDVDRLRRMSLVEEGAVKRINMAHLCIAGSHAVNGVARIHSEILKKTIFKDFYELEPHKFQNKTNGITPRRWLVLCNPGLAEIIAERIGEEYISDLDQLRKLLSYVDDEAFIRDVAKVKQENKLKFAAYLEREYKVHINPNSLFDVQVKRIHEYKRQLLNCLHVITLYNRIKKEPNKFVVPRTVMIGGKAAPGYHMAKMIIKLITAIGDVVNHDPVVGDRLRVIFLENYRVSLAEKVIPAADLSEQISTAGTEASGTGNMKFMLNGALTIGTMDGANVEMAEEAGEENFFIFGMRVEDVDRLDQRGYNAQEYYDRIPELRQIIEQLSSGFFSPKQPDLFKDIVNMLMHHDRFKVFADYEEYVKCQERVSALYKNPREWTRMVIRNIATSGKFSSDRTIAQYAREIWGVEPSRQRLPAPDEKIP
Description: Inhibition of rabbit muscle glycogen phosphorylase-b assessed as release of inorganic phosphate using glucose-1-phosphate as substrate in presence of AMP and glycogen by spectrophotometric method. In outline:
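GPb was purified from rabbit skeletal muscle and used at 3 μg/mL at 30 °C, synthesis direction. Medium was 30 mM imidazole/HCl pH 6.8, 60 mM KCl, 0.6 mM EDTA, 0.6 mM DTT, 0.2% w/v glycogen and 1 mM AMP, with Glc-1-P and inhibitor varied. Initial rates came from pseudo-first-order constants of spectrophotometric phosphate release at five time points, fitted by non-linear regression.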

In experiment [2] the target is T2, Glycogen phosphorylase, liver form (Homo sapiens, UniProt P06737).
T2 sequence (P06737 whole entry): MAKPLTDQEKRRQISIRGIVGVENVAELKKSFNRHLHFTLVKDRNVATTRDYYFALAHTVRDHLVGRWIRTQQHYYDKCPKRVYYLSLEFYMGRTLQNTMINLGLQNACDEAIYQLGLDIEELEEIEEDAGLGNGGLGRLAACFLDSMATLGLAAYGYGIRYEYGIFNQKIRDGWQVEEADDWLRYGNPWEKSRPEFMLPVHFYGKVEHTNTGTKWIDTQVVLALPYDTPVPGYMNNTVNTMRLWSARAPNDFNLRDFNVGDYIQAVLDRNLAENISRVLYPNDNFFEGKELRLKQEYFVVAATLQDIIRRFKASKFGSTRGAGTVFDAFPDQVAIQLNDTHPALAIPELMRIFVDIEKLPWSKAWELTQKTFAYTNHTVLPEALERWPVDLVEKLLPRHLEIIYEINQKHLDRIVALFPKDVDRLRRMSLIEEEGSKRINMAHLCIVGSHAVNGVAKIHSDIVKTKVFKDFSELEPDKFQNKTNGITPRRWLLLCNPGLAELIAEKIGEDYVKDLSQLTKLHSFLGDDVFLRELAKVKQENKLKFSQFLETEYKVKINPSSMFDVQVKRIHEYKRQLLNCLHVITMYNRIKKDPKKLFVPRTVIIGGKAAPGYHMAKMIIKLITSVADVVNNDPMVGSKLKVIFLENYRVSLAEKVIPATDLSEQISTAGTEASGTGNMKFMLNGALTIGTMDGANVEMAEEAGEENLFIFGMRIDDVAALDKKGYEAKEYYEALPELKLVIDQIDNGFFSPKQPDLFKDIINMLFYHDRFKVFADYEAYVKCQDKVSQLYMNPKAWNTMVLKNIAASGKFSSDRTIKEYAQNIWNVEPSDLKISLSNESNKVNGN
Description: Inhibition of human liver glycogen phosphorylase-a assessed as release of inorganic phosphate using glucose-1-phosphate as substrate in presence of glycogen by spectrophotometric method. The gist of the method:
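Human liver GPa (1 μg/mL) assayed at 30 °C toward glycogen synthesis in 30 mM imidazole/HCl pH 6.8 with 60 mM KCl, 0.6 mM EDTA, 0.6 mM DTT, 0.2% w/v glycogen, no AMP, and varied Glc-1-P and inhibitor. Orthophosphate release was read spectrophotometrically at five time points; kinetic parameters were fitted by non-linear regression.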

Experiment [3] has as its target T1, Glycogen phosphorylase, muscle form. In words: Inhibition of rabbit muscle glycogen phosphorylase-a assessed as release of inorganic phosphate using glucose-1-phosphate as substrate in presence of glycogen by spectrophotometric method. In outline: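 Rabbit muscle GPa was made by phosphorylating purified rabbit skeletal muscle GPb and used at 3 μg/mL, without AMP. Buffer was 30 mM imidazole/HCl pH 6.8 with 60 mM KCl, 0.6 mM EDTA, 0.6 mM DTT and 0.2% w/v glycogen, with varied Glc-1-P and inhibitor, at 30 °C. Phosphate release was measured spectrophotometrically at five intervals, and data were fitted non-linearly.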

For experiment [4], the target named is T3, Glycogen phosphorylase, muscle form (Oryctolagus cuniculus) (UniProt P00489).
T3 sequence (whole entry): T1 sequence (P00489 whole entry)
Description: Inhibition of rabbit muscle glycogen phosphorylase-b at 625 uM assessed as release of inorganic phosphate using glucose-1-phosphate as substrate in presence of AMP and glycogen by spectrophotometric method.

Experiment [5] is described as follows: Inhibition of glycogen phosphorylase (unknown origin). More on the design: species or system Homo sapiens.

The source made the active and inactive calls. The calls are words filed in the database; no cut-off is given here. Some results are limits rather than exact numbers.

For `OC[C@H]1O[C@@H](c2nc(-c3cccc(-c4ccccc4)c3)n[nH]2)[C@H](O)[C@@H](O)[C@@H]1O`, in experiment [1], the Ki worked out at 68.2 µM.

As to `O=C(O)c1ccc(-c2ccc(-c3n[nH]c([C@@H]4O[C@H](CO)[C@@H](O)[C@H](O)[C@H]4O)n3)cc2)cc1`, the inhibitory constant (Ki) is 2.67 µM in experiment [2], 0.98 µM in experiment [3] and 4.42 µM in experiment [1].

`OC[C@H]1O[C@@H](c2nc(-c3ccc(-c4ccccc4)cc3)n[nH]2)[C@H](O)[C@@H](O)[C@@H]1O`: the Ki in experiment [2] came out at 2.23 µM; in experiment [3], 2.09 µM; in experiment [1], 2.38 µM.

In the case of `OC[C@H]1O[C@@H](c2nc(-c3ccc4ccc5cccc6ccc3c4c56)n[nH]2)[C@H](O)[C@@H](O)[C@@H]1O`, in experiment [1], the inhibition constant Ki was > 1500 µM.

On to `OC[C@H]1O[C@@H](c2nc(-c3ccc4c(c3)Cc3ccccc3-4)n[nH]2)[C@H](O)[C@@H](O)[C@@H]1O`, for which the Ki in experiment [2] worked out at 2.02 µM; in experiment [3], 0.84 µM; in experiment [1] it was 1.19 µM.

Consider `CN(C)/C=N/S(=O)(=O)c1ccc(-c2n[nH]c([C@@H]3O[C@H](CO)[C@@H](O)[C@H](O)[C@H]3O)n2)cc1`, for which the inhibition entry in experiment [4] was “inactive”.

Take `OC[C@H]1O[C@@H](c2nc(-c3ccc4cc5ccccc5cc4c3)n[nH]2)[C@H](O)[C@@H](O)[C@@H]1O`: the inhibitory constant (Ki) in experiment [1] was determined as 20 µM.

With `OC[C@H]1O[C@@H](c2nc(-c3cccc4ccccc34)n[nH]2)[C@H](O)[C@@H](O)[C@@H]1O`, the Ki in experiment [2] was 8.91 µM; in experiment [3], 3.38 µM; in experiment [1], 11.5 µM.

Regarding `OC[C@H]1O[C@H](O)[C@H](O)[C@@H](O)[C@@H]1O`, in experiment [5], the inhibitory constant (Ki) is […].

Take `NS(=O)(=O)c1ccc(-c2n[nH]c([C@@H]3O[C@H](CO)[C@@H](O)[C@H](O)[C@H]3O)n2)cc1`: the Ki in experiment [1] came to 98.2 µM.

For `O=C(O)c1ccc2cc(-c3n[nH]c([C@@H]4O[C@H](CO)[C@@H](O)[C@H](O)[C@H]4O)n3)ccc2c1`, the Ki stood at 3.88 µM in experiment [2], 0.78 µM in experiment [3] and 5.05 µM in experiment [1].
